Activity calls are given as the source filed them. The calls are words filed in the database; no cut-off is given here.
Tests used:
MCF7 [1] = assay: Antiproliferative activity against human MCF7 cells after 24 hrs of drug exposure followed by 72 hrs incubation in drug free media; format: functional, cell-based
In short: (§1)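 Cells grown in MEM with 10% FCS at 37 °C, 5% CO2. Seeded for 48 h (HT-29) or 72 h (MCF-7) before drug. Graded concentrations were tested in six replicates. Continuous runs lasted 72 h (HT-29) or 96 h (MCF-7). Short runs used 24 h drug, then drug-free medium, optionally irradiated 20 min at 366 nm (4 W lamp, 5 cm). Biomass read by crystal violet. IC50 is the mean of ≥2 independent experiments.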

MCF7 [2] = assay: Antiproliferative activity against human MCF7 cells after 96 hrs by crystal violet staining; format: functional, cell-based; conditions: MCF7, 96 h; in short: as §1
Escherichia coli = assay: Induction of photocleave of Escherichia coli pBR322 DNA after irradiation for 2 hrs at 265 nanometer; conditions: in the assay text read “365 nanometer” for “265 nanometer”
In short: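 pBR322 supercoiled plasmid (0.25 µg) in Tris–HCl pH 7.5 with compound at 50 µM (DMSO stock). Irradiated 2 h at 365 nm (8 W, 10 cm). Run on 1% agarose, ethidium bromide stain. Nicked/linear DNA quantified as percentage of total, mean of two experiments.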

MCF7 [3] = assay: Antiproliferative activity against human MCF7 cells after 24 hrs of drug exposure followed by irradiation at 366 nanometer for 20 mins and subsequent incubation of 72 hrs in drug free media; format: functional, cell-based; conditions: MCF7, light or radiation study; in short: as §1
DNA [4] = assay: Binding affinity to calf thymus DNA assessed as change in melting temperature at concentration of 0.1 [compound]/[DNA]; format: nucleic-acid assay; conditions: Bos taurus
In short: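 CT DNA at 200 µM nucleotide with compound at 20 µM in 10 mM phosphate buffer, pH 7.2, 1% DMSO. Melting followed at 260 nm in 1 °C steps. Tm taken as the midpoint from first-derivative curves. ΔTm accurate within ±1 °C.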

HT-29 [5] = assay: Antiproliferative activity against human HT29 cells after 24 hrs of drug exposure followed by 48 hrs incubation in drug free media; format: functional, cell-based; in short: as §1
HT-29 [6] = assay: Antiproliferative activity against human HT29 cells after 24 hrs of drug exposure followed by irradiation at 366 nanometer for 20 mins and subsequent incubation of 48 hrs in drug free media; format: functional, cell-based; conditions: HT-29, light or radiation study; in short: as §1
DNA [7] = assay: Binding affinity to calf thymus DNA assessed as decrease in helical B conformation at 245 nanometer wavelength by circular dichroism; format: nucleic-acid assay; conditions: Bos taurus
In short: (§2)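 CD spectra of CT DNA (200 µM nucleotide) after 60 min incubation with 20 µM compound. Recorded after equilibration, when ellipticity no longer changed. DNA concentration set by ε260 = 6600 M^-1 cm^-1.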

HT-29 [8] = assay: Antiproliferative activity against human HT29 cells after 72 hrs by crystal violet staining; format: functional, cell-based; conditions: HT-29, 72 h; in short: as §1
HeLa = assay: Reduction of topoisomerase 2alpha protein level in human HeLa cells by Western blotting; format: functional, cell-based
DNA [9] = assay: Binding affinity to calf thymus DNA assessed as increase in base stacking at 275 nanometer wavelength by circular dichroism; format: nucleic-acid assay; conditions: Bos taurus; in short: as §2

Row | SMILES | IC50 (MCF7 [1]) [µM] | IC50 (MCF7 [2]) [µM] | Activity (Escherichia coli) | IC50 (MCF7 [3]) [µM] | ΔTm (DNA [4]) [°C] | IC50 (HT-29 [5]) [µM] | IC50 (HT-29 [6]) [µM] | Activity (DNA [7]) | IC50 (HT-29 [8]) [µM] | Activity (HeLa) | Activity (DNA [9])
1 | CCSc1ccc2c3c(cccc13)C(=O)N(CCS)C2=O | > 50 | > 50 | Active | > 50 | 2 | > 50 | > 50 | – | – | – | –
2 | CN(C)CCN1C(=O)c2cccc3c(SCc4ccccc4)ccc(c23)C1=O | 6.7 | 3.4 | Active | 1.7 | 7 | 4.8 | 1.3 | Active | 4.1 | inactive | Active
3 | CN(C)CCN1C(=O)c2cccc3cccc(c23)C1=O | 11.6 | 4.5 | Active | 11.3 | 6 | 7.2 | 5.3 | – | 3.5 | Active | –
4 | CN(C)CCN1C(=O)c2cccc3c(Sc4ccccc4N)ccc(c23)C1=O | 4.8 | 2.6 | Active | 4.9 | 9 | 2.8 | 2.8 | Active | 2.9 | Active | –
5 | CCCCSc1ccc2c3c(cccc13)C(=O)N(CCN(C)C)C2=O | 5.7 | 2.6 | Active | 4 | 8 | 4.3 | 3 | Active | 4.6 | inactive | Active
6 | CN(C)CCN1C(=O)c2cccc3c(Sc4nc5ccccc5s4)ccc(c23)C1=O | 7.3 | 2.7 | Active | 2.4 | 3 | 5.5 | 1.8 | – | 4.4 | Active | –
7 | CCSc1ccc2c3c(cccc13)C(=O)N(CCN(C)C)C2=O | 4.5 | 4.4 | Active | 4.3 | 8 | 2.2 | 2.5 | Active | 1.9 | Active | Active
8 | CN(C)CCN1C(=O)c2cccc3c2c(cc2c4ccccc4sc32)C1=O | 0.17 | 0.2 | – | 0.18 | – | 0.23 | 0.21 | – | 0.62 | Active | –
